What was measured:
[1] = tested on: Mus musculus; test: Toxicity assessed as tail bleeding in Kunming mouse at 200 mg/kg, po after 5 mins; type: organism-based; set-up: dose 200 mg/kg, route oral; details: in vivo
Procedure, shortened: (§1)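 Male mice (18–22 g) given a single oral dose, normal saline vehicle, n = 10. At set times after dosing, mouse restrained in a tube holder with tail protruding and a 2-mm tail cut made. Blood wiped away every 30 s until bleeding stopped; bleeding time recorded in s and compared with pre-dose values.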

[2] = tested on: Mus musculus; test: Toxicity assessed as tail bleeding in Kunming mouse at 200 mg/kg, po after 15 mins; type: organism-based; set-up: dose 200 mg/kg, route oral; details: in vivo, 0.25 h; procedure, shortened: as §1
[3] = tested on: Mus musculus; test: Toxicity assessed as tail bleeding in Kunming mouse at 200 mg/kg, po after 60 mins; type: organism-based; set-up: dose 200 mg/kg, route oral; details: in vivo, 1 h; procedure, shortened: as §1
[4] = tested on: Mus musculus; test: Toxicity assessed as tail bleeding in Kunming mouse at 200 mg/kg, po after 30 mins; type: organism-based; set-up: dose 200 mg/kg, route oral; details: in vivo, 0.5 h; procedure, shortened: as §1
[5] = tested on: Mus musculus; test: Antiinflammatory activity in Kunming mouse assessed as inhibition of xylene-induced ear edema at 20 mg/kg, po; type: functional
[6] = tested on: Mus musculus; test: Antiinflammatory activity in Kunming mouse assessed as inhibition of xylene-induced ear edema at 30 mg/kg, po; type: functional
Procedure, shortened: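 Male Kunming mice, 12 per group (tables give n = 11), dosed orally by gavage as a suspension in 0.5% carboxymethyl cellulose; CMC alone as vehicle control. After 30 min, 0.03 mL xylene applied to both surfaces of the right ear, with the left ear as control.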

NCC(=O)N[C@H]1CCO[C@@H](c2ccc([N+](=O)[O-])cc2)OC1 gave a Time [1] of 2 min, a Time [2] of 2.05 min and a Time [3] of 1.99 min. It also gave a Time [4] of 2 min.

With Cc1ccc([C@H]2OC[C@@H](NC(=O)CN)CO2)cc1 the Time [1] was 2 min, the Time [2] was 2 min and the Time [3] was 2 min. For the same molecule, the Time [4] was 1.99 min.

NCC(=O)N[C@H]1CO[C@@H](c2ccc([N+](=O)[O-])cc2)OC1 gave a Time [1] of 2.02 min, a Time [2] of 2.01 min and a Time [3] of 2.02 min. It also gave a Time [4] of 2.04 min.

In the case of C[C@H]1O[C@@H](c2cccc([N+](=O)[O-])c2)OC[C@H]1NC(=O)CN, the Time [1] is reported as 2.01 min, the Time [2] is reported as 2.01 min and the Time [3] is reported as 2 min. For the same molecule, the Time [4] was 1.98 min.

NCC(=O)N[C@H]1CCO[C@@H](c2cccc([N+](=O)[O-])c2)OC1 was tested, and the Time [1] was 1.99 min, the Time [2] was 1.99 min and the Time [3] was 1.99 min. It also gave a Time [4] of 2.05 min.

In the case of C[C@H]1O[C@@H](c2ccc([N+](=O)[O-])cc2)OC[C@H]1NC(=O)CN, the Time [1] is reported as 2 min, the Time [2] is reported as 2.02 min and the Time [3] is reported as 2.01 min. It also gave a Time [4] of 1.98 min.

Molecule C[C@H]1O[C@@H](c2ccc(Cl)cc2)OC[C@H]1N has an inhibition in vivo at 20 mg/kg [5] of 66.7%.

Molecule NCC(=O)N[C@H]1CCO[C@H](c2cccc([N+](=O)[O-])c2)OC1 has a Time [1] of 2.02 min, a Time [2] of 2 min and a Time [3] of 2.02 min. It also gave a Time [4] of 2 min.

NCC(=O)N[C@H]1CCO[C@H](c2ccc([N+](=O)[O-])cc2)OC1 was tested, and the Time [1] was 2.01 min, the Time [2] was 2.01 min and the Time [3] was 1.99 min. The Time [4] was 2 min.

Molecule C[C@H]1O[C@@H](c2ccc(Cl)cc2)OC[C@H]1NC(=O)CN has a Time [1] of 2.04 min, a Time [2] of 2.01 min and a Time [3] of 2.01 min. The Time [4] was 2 min.

For Cc1ccc([C@H]2OC[C@@H](NC(=O)CN)[C@@H](C)O2)cc1, the Time [1] was 2 min, the Time [2] was 2.04 min and the Time [3] was 2 min. The Time [4] was 2.02 min.

Work on C[C@H]1O[C@@H](c2ccc([N+](=O)[O-])cc2)OC[C@H]1N yielded an inhibition in vivo at 20 mg/kg [5] of 78.5%.

NCC(=O)N[C@H]1CCO[C@@H](c2ccc(Cl)cc2)OC1 was tested, and the Time [1] was 1.99 min, the Time [2] was 2.01 min and the Time [3] was 2 min. For the same molecule, the Time [4] was 2.01 min.

C[C@H]1O[C@@H](c2ccccc2)OC[C@H]1NC(=O)CN gave a Time [1] of 2.02 min, a Time [2] of 2 min and a Time [3] of 2.03 min. For the same molecule, the Time [4] was 2.01 min.

CC(=O)Oc1ccccc1C(=O)O [ASPIRIN] gave an inhibition in vivo at 30 mg/kg [6] of 40.7%.

In the case of NCC(=O)N[C@H]1CO[C@@H](c2ccc(Cl)cc2)OC1, the Time [1] is reported as 2.01 min, the Time [2] is reported as 2.01 min and the Time [3] is reported as 2 min. It also gave a Time [4] of 2 min.

Molecule NCC(=O)N[C@H]1CO[C@@H](c2ccccc2)OC1 has a Time [1] of 2 min, a Time [2] of 2 min and a Time [3] of 2.01 min. It also gave a Time [4] of 2.02 min.

Molecule NCC(=O)N[C@H]1CO[C@@H](c2cccc([N+](=O)[O-])c2)OC1 has a Time [1] of 2 min, a Time [2] of 2 min and a Time [3] of 2.02 min. It also gave a Time [4] of 2.04 min.

For NCC(=O)N[C@H]1CCO[C@H](c2ccc(Cl)cc2)OC1, the Time [1] was 2.02 min, the Time [2] was 1.99 min and the Time [3] was 1.99 min. It also gave a Time [4] of 2 min.

— ChEMBL document CHEMBL1143996, “Toward the development of chemoprevention agents (III): synthesis and anti-inflammatory activities of a new class of 5-glycylamino-2-substituted-phenyl-1,3-dioxacycloalkanes” (Bioorg Med Chem, 2008)
